Assay results from ChEMBL document CHEMBL2380291, “Synthesis, 18F-radiolabeling, and in vivo biodistribution studies of N-fluorohydroxybutyl isatin sulfonamides using positron emission tomography” (J Med Chem, 2013).
The source made the active and inactive calls. The rule behind the calls is not given here.

How the values were obtained:
Caspase-1 (Homo sapiens) = target: T1, Caspase-1 (Homo sapiens) (UniProt P29466); assay: Inhibition of human recombinant caspase-1 assessed as Ac-YVAD-AMC conversion to 7-amino-4-methylcoumarin incubated for 10 mins prior to substrate addition measured after 10 mins by spectrophotometric analysis
T1 sequence (whole entry): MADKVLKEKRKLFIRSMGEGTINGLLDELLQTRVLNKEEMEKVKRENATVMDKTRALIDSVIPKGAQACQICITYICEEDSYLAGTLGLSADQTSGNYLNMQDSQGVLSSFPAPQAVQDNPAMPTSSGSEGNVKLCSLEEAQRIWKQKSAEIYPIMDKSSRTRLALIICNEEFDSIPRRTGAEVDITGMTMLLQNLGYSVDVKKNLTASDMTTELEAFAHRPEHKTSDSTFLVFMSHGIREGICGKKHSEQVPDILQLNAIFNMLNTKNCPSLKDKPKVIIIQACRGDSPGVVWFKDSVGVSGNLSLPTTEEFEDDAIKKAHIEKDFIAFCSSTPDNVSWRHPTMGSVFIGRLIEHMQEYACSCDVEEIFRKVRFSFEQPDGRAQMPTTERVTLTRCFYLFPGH
Outline: (§1)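 Recombinant caspase diluted to 0.5 unit per assay (500 pmol substrate converted in 60 min), preincubated 10 min at 37 °C in reaction buffer with inhibitor in DMSO at single final concentrations spanning 5 pM to 500 μM. Peptide substrate then added (final 10 μM) and reacted 10 min. IC50 obtained by nonlinear regression.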

Caspase-3 = target: T2, Caspase-3 (Homo sapiens, UniProt P42574); assay: Inhibition of human recombinant caspase-3 assessed as Ac-DEVD-AMC conversion to 7-amino-4-methylcoumarin incubated for 10 mins prior to substrate addition measured after 10 mins by spectrophotometric analysis; outline: as §1
T2 sequence (P42574 whole entry): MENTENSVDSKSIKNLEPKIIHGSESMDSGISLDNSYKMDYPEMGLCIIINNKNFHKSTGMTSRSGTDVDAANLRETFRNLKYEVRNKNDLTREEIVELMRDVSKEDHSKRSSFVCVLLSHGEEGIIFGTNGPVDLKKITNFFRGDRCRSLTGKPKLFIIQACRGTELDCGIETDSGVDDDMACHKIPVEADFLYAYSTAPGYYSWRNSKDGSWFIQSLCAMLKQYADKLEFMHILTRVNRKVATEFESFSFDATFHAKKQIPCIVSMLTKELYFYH

Caspase-7 = target: T3, Caspase-7 (Homo sapiens, UniProt P55210); assay: Inhibition of human recombinant caspase-7 assessed as Ac-DEVD-AMC conversion to 7-amino-4-methylcoumarin incubated for 10 mins prior to substrate addition measured after 10 mins by spectrophotometric analysis; outline: as §1
T3 sequence (P55210 whole entry): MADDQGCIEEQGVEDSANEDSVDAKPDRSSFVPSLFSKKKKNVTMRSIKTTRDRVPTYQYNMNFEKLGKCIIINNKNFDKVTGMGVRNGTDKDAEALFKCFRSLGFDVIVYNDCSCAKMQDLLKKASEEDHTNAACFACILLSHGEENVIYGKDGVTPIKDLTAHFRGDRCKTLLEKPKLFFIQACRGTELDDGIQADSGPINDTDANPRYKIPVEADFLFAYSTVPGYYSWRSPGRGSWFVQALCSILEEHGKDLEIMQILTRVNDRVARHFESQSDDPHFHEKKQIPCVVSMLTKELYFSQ

Caspase-6 (Homo sapiens) = target: T4, Caspase-6 (Homo sapiens) (UniProt P55212); assay: Inhibition of human recombinant caspase-6 assessed as Ac-VEID-AMC conversion to 7-amino-4-methylcoumarin incubated for 10 mins prior to substrate addition measured after 10 mins by spectrophotometric analysis; outline: as §1
T4 sequence (whole entry): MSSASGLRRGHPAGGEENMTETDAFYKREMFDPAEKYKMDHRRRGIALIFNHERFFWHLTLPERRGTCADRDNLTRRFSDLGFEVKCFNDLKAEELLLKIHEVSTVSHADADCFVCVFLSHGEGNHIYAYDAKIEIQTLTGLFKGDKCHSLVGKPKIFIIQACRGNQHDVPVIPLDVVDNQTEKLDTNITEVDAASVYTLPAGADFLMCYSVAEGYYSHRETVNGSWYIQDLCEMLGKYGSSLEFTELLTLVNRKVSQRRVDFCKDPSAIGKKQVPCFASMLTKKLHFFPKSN

Lung = assay: Biodistribution in mouse lung at 9.8 MBq, iv after 36 seconds by PET/CT analysis; type: ADME, organism-based; details: in vivo, 0.01 h
Outline: (§2)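 Wild-type mice given tracer by tail vein injection through a pump-driven saline flush (300 μL/min) while PET list-mode acquisition started. CT-defined 3D volumes of interest over organs transferred to coregistered PET data. Uptake expressed as percentage injected dose: counts per mL in VOI divided by total counts in mouse, times 100% ID/mL.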

Mus musculus [1] = assay: Biodistribution in mouse urinary bladder at 9.8 MBq, iv after 6 to 96 mins by PET/CT analysis; type: ADME, organism-based; details: in vivo; outline: as §2
Liver = assay: Biodistribution in mouse liver at 9.8 MBq, iv after 6 mins by PET/CT analysis; type: ADME, organism-based; details: in vivo, 0.1 h; outline: as §2
Intestine = assay: Biodistribution in mouse intestine at 9.8 MBq, iv after 6 to 96 mins by PET/CT analysis; type: ADME, organism-based; details: in vivo; outline: as §2
Heart = assay: Biodistribution in mouse heart at 9.8 MBq, iv after 36 seconds by PET/CT analysis; type: ADME, organism-based; details: in vivo, 0.01 h; outline: as §2
Blood = assay: Biodistribution in mouse blood at 9.8 MBq, iv up to 30 mins by PET/CT analysis; type: ADME, organism-based; details: in vivo, 0.5 h; outline: as §2
Kidney = assay: Biodistribution in mouse kidney at 9.8 MBq, iv after 6 mins by PET/CT analysis; type: ADME, organism-based; details: in vivo, 0.1 h; outline: as §2
Mus musculus [2] = assay: Biodistribution in mouse gall bladder at 9.8 MBq, iv after 6 to 96 mins by PET/CT analysis; type: ADME, organism-based; details: in vivo; outline: as §2

Compound: COC[C@@H]1CCCN1S(=O)(=O)c1ccc2c(c1)C(=O)C(=O)N2CC[C@@H](F)CO
- inhibition (Caspase-1 (Homo sapiens)): Active
- IC50 (Caspase-3): 56 nM
- IC50 (Caspase-7): 71 nM
- inhibition (Caspase-6 (Homo sapiens)): Active

Compound: COC[C@@H]1CCCN1S(=O)(=O)c1ccc2c(c1)C(=O)C(=O)N2CC[C@H](O)CF
- inhibition (Caspase-1 (Homo sapiens)): Active
- IC50 (Caspase-3): 23.3 nM
- IC50 (Caspase-7): 27 nM
- inhibition (Caspase-6 (Homo sapiens)): Active

Compound: COC[C@@H]1CCCN1S(=O)(=O)c1ccc2c(c1)C(=O)C(=O)N2CC[C@H](F)CO
- inhibition (Caspase-1 (Homo sapiens)): Active
- IC50 (Caspase-3): 11.8 nM
- IC50 (Caspase-7): 0.951 nM
- inhibition (Caspase-6 (Homo sapiens)): Active

Compound: COC[C@@H]1CCCN1S(=O)(=O)c1ccc2c(c1)C(=O)C(=O)N2CC[C@@H](O)CO
- inhibition (Caspase-1 (Homo sapiens)): Active
- IC50 (Caspase-3): 187 nM
- IC50 (Caspase-7): 128 nM
- inhibition (Caspase-6 (Homo sapiens)): Active

Compound: COC[C@@H]1CCCN1S(=O)(=O)c1ccc2c(c1)C(=O)C(=O)N2CC[C@@H](O)C[18F]
- Drug uptake (Lung): 3 %ID/ml
- Drug uptake (Mus musculus [1]): Active
- Drug uptake (Liver): 12 %ID/ml
- Drug uptake (Intestine): Active
- Drug uptake (Heart): 3.6 %ID/ml
- Drug uptake (Blood): Active
- Drug uptake (Kidney): 5.2 %ID/ml
- Drug uptake (Mus musculus [2]): Active

Compound: COC[C@@H]1CCCN1S(=O)(=O)c1ccc2c(c1)C(=O)C(=O)N2CC[C@@H](O)CF
- inhibition (Caspase-1 (Homo sapiens)): Active
- IC50 (Caspase-3): 25.9 nM
- IC50 (Caspase-7): 296 nM
- inhibition (Caspase-6 (Homo sapiens)): Active

Compound: COC[C@@H]1CCCN1S(=O)(=O)c1ccc2c(c1)C(=O)C(=O)N2CC[C@H](O)CO
- inhibition (Caspase-1 (Homo sapiens)): Active
- IC50 (Caspase-3): 106 nM
- IC50 (Caspase-7): 103 nM
- inhibition (Caspase-6 (Homo sapiens)): Active
